# Where “and” joins values, the source holds several entries; their conditions need not be identical. Identical values can stand only once.
# Key:
# [1] = tested on: FAP-positive cell lines (NCIH2228, U87, and SKMEL24); test: In vitro fluorescence binding of QCP01 to FAP-positive cell lines; type: cell-based, human; conditions: 1 h incubation, range 50-0.78 nM
# [2] = tested on: FAP-negative cell lines (PC3, NCIH226, and HCT116); test: In vitro fluorescence binding of QCP01 to FAP-negative cell lines; type: cell-based, human; conditions: any of the concentrations tested (50-0.78 nM)
# [3] = tested on: U87 and PC3 tumor xenografts; test: NIRF imaging of QCP01 in tumor-bearing mice; type: in vivo, NOD/SCID mice
# DPP-IV = conditions: read-out: IC50 DPP-IV; cited from earlier work
# [4] = tested on: FAP-negative PC3 xenograft; test: Ex vivo biodistribution of [111In]QCP02, PC3 xenograft; design: species or system NOD/SCID mice
# How it was run: (§1)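 Male NOD/SCID mice (6–8 weeks) carried subcutaneous xenografts of 1 million U87 cells (left upper flank) and PC3 cells (right upper flank) in HBSS, used at 100–300 mm3. Radioligand was given as 0.37 MBq in 200 μL saline (<10% ethanol) via the tail vein. Groups (n = 4) were killed by CO2 at 5 min, 30 min, 1, 3, 6, 10 and 28 h. Weighed tissues were gamma-counted, decay-corrected against a standard dilution of the dose, and expressed as %ID/g.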
# FAP-negative PC3 cells = test: Cellular uptake of [111In]QCP02 in PC3 cells; type: cell-based, human; conditions: 0.037 MBq, 30 min at 37 °C
# [5] = tested on: U87 and PC3 tumor xenografts; test: SPECT-CT imaging of [111In]QCP02 in tumor-bearing mice; type: in vivo, NOD/SCID mice
# FAP-positive U87 cells = test: Cellular uptake of [111In]QCP02 in U87 cells; type: cell-based, human; conditions: 0.037 MBq, 30 min at 37 °C
# [6] = tested on: FAP-positive U87 xenograft; test: Ex vivo biodistribution of [111In]QCP02, U87 xenograft; design: species or system NOD/SCID mice
# How it was run: as §1
# FAP = conditions: read-out: IC50 FAP; cited from earlier work
# [7] = tested on: FAP-positive cell lines (U87, NCIH228, and SKMEL24); conditions: inhibitor 10^-10 to 10^-4 M, then 25 nM QCP01 for 1 h at 37 °C
# [8] = 1 h post injection, 0.37 MBq via tail vein
smiles,measurement,setting,value
CC1(C)C(/C=C/C2=C(Oc3ccc(S(=O)(=O)O)cc3)C(=C/C=C3/N(CCCCS(=O)(=O)O)c4ccc(S(=O)(=O)O)cc4C3(C)C)/CCC2)=[N+](CCCCCC(=O)NCCCOc2ccc3nccc(C(=O)NCC(=O)N4CCC[C@H]4C#N)c3c2)c2ccc(S(=O)(=O)[O-])cc21 [QCP01],concentration at which binding was saturated,[1],50 nM
same,lowest concentration at which QCP01 binding was observed,[1],1.56 nM
same,binding in FAP-negative cell lines,[2],no specific binding
same,NIRF uptake in normal tissues,"[3]; 5 nmol QCP01 via tail vein, 30 min after injection",mild degree (moderate in the kidney)
same,NIRF uptake in PC3 tumors,"[3]; 5 nmol QCP01 via tail vein, 30 min until 5 h, washout at 24 h",mild uptake
same,NIRF uptake in U87 xenografts over time,"[3]; 5 nmol QCP01 via tail vein, imaging 0.5-48 h","persisted up to 5 h after injection, with washout after 24 h"
same,ex vivo NIRF uptake of excised U87 tumor versus PC3 tumor,"[3]; 5, 24, and 48 h after injection",higher QCP01 uptake than the PC3 tumor
CC(C)[C@H](N)C(=O)N1CCC[C@H]1B(O)O [Val-boroPro],IC50,DPP-IV,22 ± 1 nM
"N#C[C@@H]1CCCN1C(=O)CNC(=O)c1ccnc2ccc(OCCCNC(=O)CCC(C(=O)O)N3CCN(CC(=O)[O-])CCN(CC(=O)[O-])CCN(CC(=O)[O-])CC3)cc12.[111In+3] (stereo partly drawn) [[^111In]QCP02, [^111In]2,2′,2″-(10-(1-Carboxy-4-((3-((4-((2-((S)-2-cyanopyrrolidin-1-yl)-2-oxoethyl)carbamoyl)quinolin-6-yl)oxy)propyl)amino)-4-oxobutyl)-1,4,7,10-tetraazacyclododecane-1,4,7-triyl)triacetate]",uptake in PC3 xenograft,[4]; [8],4.12 ± 0.36 % ID/g
same,uptake in PC3 tumor,[4]; all time points,less than 5 % ID/g
same,binding of the incubated dose,FAP-negative PC3 cells,0.01%
same,retention of uptake in U87 xenografts on SPECT-CT,"[5]; 7.4 MBq via tail vein, uptake seen as early as 1 h post injection",up to 10 h
same,uptake in PC3 xenografts on SPECT-CT,"[5]; all imaging time points (1, 3, 6, 10, 28 h)",low uptake
same,binding of the incubated dose,FAP-positive U87 cells,over 30%
same,uptake in U87 tumor,[6]; 5 min post injection,over 10 % ID/g
same,uptake in U87 tumor (peak),[6]; 30 min post injection,18.2 % ID/g and 18.16 ± 11.67 % ID/g
same,uptake in U87 xenograft,[6]; [8],16.09 ± 4.17 % ID/g
same,"uptake in U87 xenografts, blocked","[6]; 6 h post injection, co-injection of non-radioactive QCP02 (50 μg per mouse)",0.55 ± 0.23 % ID/g
same,uptake in U87 xenograft relative to PC3 xenograft,[6]; all time points,3–4 fold
same,time by which washout of radiotracer in U87 tumors was observed,[6]; post injection,≤ 28 h
N[C@@H](CC(=O)N1CCn2c(nnc2C(F)(F)F)C1)Cc1cc(F)c(F)cc1F [sitagliptin],IC50,FAP,> 100000 nM
same,effect of pretreatment on QCP01 binding (fluorescence signal),[7],not inhibited
